target: T1, OR51L1 (Homo sapiens) (UniProt Q8NGJ5); conditions: stereoisomer not certain
T1 sequence (whole entry): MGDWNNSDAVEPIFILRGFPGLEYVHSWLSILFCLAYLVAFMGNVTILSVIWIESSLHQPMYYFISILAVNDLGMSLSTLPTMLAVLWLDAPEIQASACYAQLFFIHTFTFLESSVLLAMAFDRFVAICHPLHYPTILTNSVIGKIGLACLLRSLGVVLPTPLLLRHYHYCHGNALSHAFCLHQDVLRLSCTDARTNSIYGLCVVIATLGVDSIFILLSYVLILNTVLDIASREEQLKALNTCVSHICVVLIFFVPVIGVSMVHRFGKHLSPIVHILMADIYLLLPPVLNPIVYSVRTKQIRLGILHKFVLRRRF
How it was run: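 Each receptor–molecule pair is labelled responsive or non-responsive (inactive) according to whether the original authors judged the measured signal statistically different from baseline. The data were taken from the main text and supplementary material of published papers and checked for typos and inconsistencies. Assay methods differed by source, with transient luciferase assays in mammalian cell lines being common.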
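Note: active if original authors judged signal statistically different from baseline.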

SMILES | odorant receptor agonist call
CCCCC(C)=O | inactive
CCCCCOC(=O)CCCCC | inactive
CCC(C(=O)O)c1ccccc1 (stereo not given) | inactive
CCCCCCCCC(=O)O | inactive
c1ccccc1 | inactive
C=CCOC(=O)CCCCCC | inactive
CCOC(=O)C(C)C | inactive
CCCCC(=O)CC | inactive
CCCCCCOC(C)=O | inactive
O=c1ccc2ccccc2o1 | inactive
CCCCCCCCS | inactive
CCC(=O)C(=O)CC | inactive
CC(=O)OCC=C(C)C | inactive
CC(=O)Oc1ccccc1 | inactive
CCCCCCO | inactive
CCCCCCCCCC(=O)[O-].[H+] | inactive
CCCCCCC(C)=O | inactive
CCCCCCCCCCO | inactive
CCCCCCCC(C)=O | inactive
O=C1CCOc2ccccc21 | inactive
CC12CCC(CC1=O)C2(C)C (stereo not given) | inactive
O=C(c1ccccc1)c1ccccc1 | inactive
CC(=O)OCc1ccccc1 | inactive
CCCCCCC(=O)[O-].[H+] | inactive
O=C1Cc2ccccc2O1 | inactive
CCCC(C)=O | inactive
CCCCOC=O | inactive
CCCCCCCCCO | inactive
CCCCCC(=O)CC | inactive
C=C(C)C1CCC(C)C(=O)C1 (stereo not given) | inactive
